Test results published in ChEMBL document CHEMBL3414503, “Distinct novel quinazolinone exhibits selective inhibition in MGC-803 cancer cells by dictating mutant p53 function” (Eur J Med Chem, 2015).
Calls of active or inactive are those of the source. The calls are words filed in the database; no cut-off is given here.

Experiments:
HepG2 = assay: Cytotoxicity against human HepG2 cells assessed as cell viability after 48 hrs by MTT assay; format: functional, cell-based; settings: HepG2, 48 h
In short: (§1)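 Cells were trypsinized, seeded in 96-well plates at 2 × 10³ cells/well and grown for 24 h. Medium was then replaced with compound solutions (in DMSO, range from 0.1) for 48 h, and viability was read by MTT. Cancer lines were grown in RPMI 1640 + 10% FCS. IC50 from 3 independent experiments, each in triplicate.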

NCI-H460 = assay: Cytotoxicity against human NCI-H460 cells assessed as cell viability after 48 hrs by MTT assay; format: functional, cell-based; settings: NCI-H460, 48 h; in short: as §1
MGC-803 [1] = assay: Cytotoxicity against human MGC803 cells assessed as cell viability after 48 hrs by MTT assay; format: functional, cell-based; settings: MGC-803, 48 h; in short: as §1
A-375 = assay: Cytotoxicity against human A375 cells assessed as cell viability after 48 hrs by MTT assay; format: functional, cell-based; settings: A-375, 48 h; in short: as §1
MGC-803 [2] = assay: Cell cycle arrest in human MGC803 cells assessed as accumulation at sub G1 phase at 1 uM after 48 hrs by propidium iodide staining-based FACS analysis relative to control; format: functional
MGC-803 [3] = assay: Cell cycle arrest in human MGC803 cells assessed as accumulation at G0/G1 phase at 1 uM after 48 hrs by propidium iodide staining-based FACS analysis relative to control; format: functional
MGC-803 [4] = assay: Cell cycle arrest in human MGC803 cells assessed as accumulation at S phase at 1 uM after 48 hrs by propidium iodide staining-based FACS analysis relative to control; format: functional
MGC-803 [5] = assay: Cell cycle arrest in human MGC803 cells assessed as accumulation at G2/M phase at 1 uM after 48 hrs by propidium iodide staining-based FACS analysis relative to control; format: functional
MGC-803 [6] = assay: Cell cycle arrest in human MGC803 cells assessed as accumulation at sub G1 phase at 10 uM after 48 hrs by propidium iodide staining-based FACS analysis relative to control; format: functional
MGC-803 [7] = assay: Cell cycle arrest in human MGC803 cells assessed as accumulation at G0/G1 phase at 10 uM after 48 hrs by propidium iodide staining-based FACS analysis relative to control; format: functional
MGC-803 [8] = assay: Cell cycle arrest in human MGC803 cells assessed as accumulation at S phase at 10 uM after 48 hrs by propidium iodide staining-based FACS analysis relative to control; format: functional
MGC-803 [9] = assay: Cell cycle arrest in human MGC803 cells assessed as accumulation at G2/M phase at 10 uM after 48 hrs by propidium iodide staining-based FACS analysis relative to control; format: functional
[10] = test system: Cellular tumor antigen p53 (Homo sapiens), P04637 [UNDEFINED MUTATION]; assay: Inhibition of P53 mutant phosphorylation at s392 in human MGC803 cells at 1 to 10 uM after 24 hrs by Western blot analysis; format: cell-based; settings: MGC-803
In short: (§2)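 MGC-803 cells, 3 × 10⁵ per well of a 6-well plate, exposed to compound for 24 h. Cells were washed in ice-cold PBS and lysed in sample buffer, then run on SDS-PAGE and transferred to nitrocellulose. Blots were probed with primary antibodies and […] anti-rabbit IgG and developed by ECL.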

[11] = test system: Cellular tumor antigen p53 (Homo sapiens), P04637 [UNDEFINED MUTATION]; assay: Inhibition of P53 mutant acetylation at k373 in human MGC803 cells at 1 to 10 uM after 24 hrs by Western blot analysis; format: cell-based; settings: MGC-803; in short: as §2
MGC-803 [12] = assay: Cytotoxicity against human MGC803 cells assessed as cell viability at 1 to 10 uM after 48 hrs by MTT assay; format: functional, cell-based

Sequence of Cellular tumor antigen p53 (Homo sapiens), P04637 [UNDEFINED MUTATION] (P04637 whole entry, looked up, stated change not applied): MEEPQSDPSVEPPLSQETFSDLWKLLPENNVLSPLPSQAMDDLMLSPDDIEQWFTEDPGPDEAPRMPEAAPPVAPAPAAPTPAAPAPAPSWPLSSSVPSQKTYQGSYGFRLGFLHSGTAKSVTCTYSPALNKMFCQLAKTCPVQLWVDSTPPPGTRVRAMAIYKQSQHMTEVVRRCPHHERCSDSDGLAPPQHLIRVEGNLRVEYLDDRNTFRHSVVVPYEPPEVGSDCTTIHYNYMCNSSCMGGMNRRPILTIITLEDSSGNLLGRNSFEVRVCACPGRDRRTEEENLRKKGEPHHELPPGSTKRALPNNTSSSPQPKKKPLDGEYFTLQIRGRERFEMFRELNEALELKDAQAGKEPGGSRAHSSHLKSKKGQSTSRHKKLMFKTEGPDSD

Structure (SMILES)	IC50 (HepG2)	IC50 (NCI-H460)	IC50 (MGC-803 [1])	IC50 (A-375)	further results
CN(C)CCCn1c(/C=C/c2ccc(Cl)cc2Cl)nc2cc(Cl)ccc2c1=O	8.58 µM	13.3 µM	5.75 µM	12.9 µM	–
CN(C)CCCn1c(/C=C/c2ccc(Cl)cc2Cl)nc2ccccc2c1=O	4.2 µM	5.86 µM	3.89 µM	7.15 µM	Activity (MGC-803 [2]): 5.09%; Activity (MGC-803 [3]): 54.16%; Activity (MGC-803 [4]): 29.35%; Activity (MGC-803 [5]): 11.4%; Activity (MGC-803 [6]): 31.98%; Activity (MGC-803 [7]): 34.55%; Activity (MGC-803 [8]): 20.64%; Activity (MGC-803 [9]): 12.83%
CN(C)CCCn1c(/C=C/c2ccc([N+](=O)[O-])cc2)nc2cc(Cl)ccc2c1=O	7.41 µM	5.55 µM	8.28 µM	10.3 µM	–
COc1cc2nc(/C=C/c3ccc(Cl)cc3Cl)n(CCCN(C)C)c(=O)c2cc1OC	6.45 µM	6.37 µM	5.92 µM	12.7 µM	–
COc1cc2nc(/C=C/c3cccc([N+](=O)[O-])c3)n(CCCN(C)C)c(=O)c2cc1OC	–	–	–	> 20 µM	–
CN(C)CCCn1c(/C=C/c2cccc([N+](=O)[O-])c2)nc2cc(Cl)ccc2c1=O	6.13 µM	5.83 µM	4.14 µM	14 µM	–
CN(C)CCn1c(/C=C/c2ccc(F)cc2)nc2ccccc2c1=O	> 20 µM	> 20 µM	> 20 µM	> 20 µM	–
COc1cc2nc(/C=C/c3ccccc3Br)n(CCCN(C)C)c(=O)c2cc1OC	–	–	–	> 20 µM	–
CCCCn1c(/C=C/c2cccc(O)c2)nc2ccccc2c1=O	> 20 µM	> 20 µM	> 20 µM	> 20 µM	–
CN(C)CCCn1c(/C=C/c2ccc(F)cc2)nc2cc(Cl)ccc2c1=O	> 20 µM	> 20 µM	> 20 µM	> 20 µM	–
CN(C)CCn1c(/C=C/c2cccc([N+](=O)[O-])c2)nc2ccccc2c1=O	> 20 µM	> 20 µM	> 20 µM	> 20 µM	–
CN(C)CCCn1c(/C=C/c2ccc3c(c2)OCO3)nc2cc(Cl)ccc2c1=O	> 20 µM	> 20 µM	> 20 µM	> 20 µM	–
CCCCn1c(/C=C/c2ccc(OC)c(OC)c2)nc2ccccc2c1=O	> 20 µM	> 20 µM	> 20 µM	> 20 µM	–
CN(C)CCn1c(/C=C/c2ccc(Cl)cc2)nc2ccccc2c1=O	> 20 µM	> 20 µM	> 20 µM	> 20 µM	–
CN(C)CCCn1c(/C=C/c2ccc(Cl)cc2)nc2ccccc2c1=O	> 20 µM	> 20 µM	> 20 µM	> 20 µM	–
CCCCn1c(/C=C/c2ccccc2Br)nc2ccccc2c1=O	> 20 µM	> 20 µM	> 20 µM	> 20 µM	–
CN(C)CCCn1c(/C=C/c2cccc(O)c2)nc2ccccc2c1=O	6.1 µM	> 20 µM	> 20 µM	> 20 µM	–
COc1cc2nc(/C=C/c3ccc(F)cc3)n(CCCN(C)C)c(=O)c2cc1OC	> 20 µM	> 20 µM	> 20 µM	–	inhibition [10]: inactive; inhibition [11]: inactive; Activity (MGC-803 [12]): inactive
CN(C)CCCn1c(/C=C/c2ccccc2Br)nc2ccccc2c1=O	5.06 µM	6.54 µM	14.6 µM	8.41 µM	–
CCCCn1c(/C=C/c2ccc(Cl)cc2Cl)nc2ccccc2c1=O	> 20 µM	> 20 µM	> 20 µM	> 20 µM	–
